Hits are enriched below; roughly 3.7% of the tested compounds scored in any of these assays.
KCNQ1 pot – potentiates or activates the human KCNQ1 potassium channel | P51787 | CHO-K1 KCNQ1, thallium flux FluxOR fluorescence; stronger effect = higher value | B-score at 10 µM | actives 0.35% (n = 310,000) | AID 2648;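 active = fluorescence ratio B-score, a plate-corrected score, at least three library SD, with initial intensity B-score within 5 SD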
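Doses: Single concentration per compound, DMSO matched to controls | Test system: KCNQ1-transfected CHO-K1 cells | Timing: 90 min dye loading and 20 min compound exposure, both at room temperature | Measured by: Kinetic FluxOR thallium fluorescence, 10-s 1-Hz baseline, 110-s post-stimulus read | Medium: Assay buffer with matched DMSO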
hERG protect – shields human hERG channel from block by proarrhythmic agents | CHO-hERG, FluxOR thallium flux, dofetilide IC70 present | AID 1511 | actives 0.51% (n = 310,000) | Q12809 | activation (rescue from dofetilide block), less the hit threshold, % at 10 µM;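 active = activation above the mean of controls blocked by dofetilide plus 5 SD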;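 note: thallium influx through hERG after potassium depolarization seen as dye fluorescence rise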
Kir21 inh – Kir2.1 (mouse) channel inhibition; P35561; HEK293-Kir2.1, FluxOR thallium flux fluorescence; stronger effect = lower value; B-score at 10 µM; actives 0.85% (n = 310,000); AID 1672;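 active = fluorescence ratio B-score at or below minus 3 SD of library scores, with starting-brightness B-score within 2 SD, cut at about -4.2 in these data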;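 note: channel flux triggered by added potassium and thallium sulfate stimulus; B-score of peak minus minimum fluorescence over baseline after thallium stimulus; more negative B-score means stronger Kir2.1 block with less thallium influx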
KCNK3 block – human KCNK3 channel inhibition, primary screen; actives 0.84% (n = 340,000); B-score at 10 µM; AID 602410; CHO-KCNK3 thallium flux, FluxOR fluorescence; stronger effect = lower value;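 active = B-score under library mean minus 4 SD, starting fluorescence ratio at most library mean plus 5 SD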;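 note: more negative B-score means stronger inhibition of thallium flux through KCNK3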
KCNQ1 inh – inhibitors of human KCNQ1 potassium channel. P51787. CHO-K1 KCNQ1, FluxOR thallium flux fluorescence; stronger effect = higher value. B-score at 10 µM. actives 1.3% (n = 310,000);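 active = compounds whose thallium flux B-score, printed positive for inhibition, exceeds three library SD while starting fluorescence stays within three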;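 note: channel opened by potassium depolarization with thallium stimulus after 20 min compound exposure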
KCNK9 inh – inhibitors of human KCNK9 two-pore domain potassium channel. Q9NPC2. B-score at 10 µM. AID 488922. HEK293 KCNK9, FluxOR thallium flux fluorescence; stronger effect = lower value. actives 1.2% (n = 310,000);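 active = ratio B-score over 3 SD below the library mean, with starting fluorescence within 5 SD of its mean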;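 note: negative B-score means less thallium flux so channel inhibition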
KCNK9 block conf – confirmation of human KCNK9 potassium channel inhibitors; shares compounds with KCNK9 inh; HEK293 KCNK9 cells, FluxOR thallium flux fluorescence; inhibition, % at 10 µM; actives 43% (n = 4,900);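 active = thallium signal inhibited by more than 5 SD of the compound-free buffer control wells, on both duplicate plates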;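 note: 0% = assay buffer control wells without compound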
Kir21 sel – mouse Kir2.1 off-target activity of KCNK9 modulators; Kir2.1 cells, FluxOR thallium flux fluorescence; actives 4% (n = 4,900); AID 492993; inhibition, % at 10 µM; shares compounds with KCNK9 inh;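 active = thallium signal drop more than 5 SD beyond the mean of the no-compound control wells, seen in both duplicate plates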;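 note: signal is fluorescence rise after thallium addition divided by baseline fluorescence; plate controls were assay buffer only for no effect and full block by chlorpromazine control for full effect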
KCNK9 uninduced – second check of KCNK9 modulator effects in non-induced HEK293 cells | shares compounds with KCNK9 inh | FluxOR thallium flux | inhibition, % at 10 µM | actives 40% (n = 4,900) | AID 492997;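 active = thallium signal drop beyond 5 SD of the untreated control mean, on both duplicate plates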;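 note: plate controls were buffer only IC0 wells for no effect and SID17386958 at its maximal inhibitory level for full effect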
KCNK3 confirm – human KCNK3 channel inhibition, confirmation assay | shares compounds with KCNK3 block | CHO-KCNK3 thallium flux, FluxOR fluorescence; 0% buffer, 100% carvedilol maximal block | ratio percent of control, % at 10 µM | actives 99% (n = 2,400) | AID 651638;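 active = ratio percent of control, averaged over triplicates, above buffer control mean plus 5 SD, cut at about 64% in these data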;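 note: ratio is the fluorescence rise from min to max over baseline after thallium stimulus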
KCNK3 uninduced – KCNK3 inhibitor counter-screen hit in non-induced cells; shares compounds with KCNK3 block; thallium flux ratio (lower = more inhibition) at 10 µM; non-induced KCNK3 parental cells, FluxOR thallium flux; stronger effect = lower value; actives 40% (n = 2,400);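 active = thallium flux ratio, averaged over three wells, more than 5 SD below the buffer control mean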;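 note: host cells are CHO cells without KCNK3 induction; ratio is peak minus trough fluorescence over baseline then normalized to buffer controls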
Starred values were filed as active, the others as inactive.

COc1ccccc1C(CNC(=O)c1cc(S(=O)(=O)N2CCOCC2)ccc1C)N1CCCC1 (stereo unspecified) was read as KCNK3 block inactive.
COc1ccc(C(=O)/C=C/c2ccc(OC)c(COc3ccc(F)cc3)c2)cc1 was read as KCNQ1 pot inactive, hERG protect -5, Kir21 inh 1.6, KCNK3 block -10*, KCNQ1 inh inactive, KCNK9 inh -13*, KCNK9 block conf 66%*, Kir21 sel inactive, KCNK9 uninduced 33%*, KCNK3 confirm 129* and KCNK3 uninduced 0.15*.
`COc1ccccc1N(CC(=O)NCCSCc1cccc(C)c1)S(=O)(=O)c1ccccc1` gave KCNQ1 pot inactive, hERG protect -18, Kir21 inh 0.02, KCNK3 block -13*, KCNQ1 inh 9*, KCNK9 inh -16*, KCNK9 block conf 48%*, Kir21 sel inactive, KCNK9 uninduced 28%*, KCNK3 confirm 105* and KCNK3 uninduced inactive.
Screening COc1ccc(C2c3[nH]c4ccccc4c3CCN2Cc2cccn2-c2ncccn2)cc1C (stereo unspecified) returned KCNQ1 pot inactive, hERG protect -20, Kir21 inh 0.97, KCNK3 block -13*, KCNQ1 inh inactive, KCNK9 inh -18*, KCNK9 block conf 54%*, Kir21 sel inactive, KCNK9 uninduced 36%*, KCNK3 confirm 131* and KCNK3 uninduced 0.14*.
Screening COc1ccc(C(CC(=O)O)c2ccc3c(c2)OCO3)cc1 (stereo unspecified) returned KCNQ1 pot inactive, hERG protect -3, Kir21 inh -0.42, KCNK3 block inactive, KCNQ1 inh inactive and KCNK9 inh inactive.
`CSc1ccccc1NC(=O)CSc1nnc(CNC(=O)c2ccccc2F)n1C` gave KCNQ1 pot inactive, hERG protect -2, Kir21 inh -1.3, KCNK3 block inactive, KCNQ1 inh inactive and KCNK9 inh inactive.
For CN(C)C(CNC(=O)CCc1c[nH]c2ccccc12)c1ccccc1 (stereo unspecified) the results were KCNQ1 pot inactive, hERG protect -6, Kir21 inh 1.3, KCNK3 block inactive, KCNQ1 inh inactive and KCNK9 inh inactive.
Screening CCCCNC(=O)NS(=O)(=O)c1ccc(NC(=O)C(NC(N)=O)C(C)CC)cc1 (stereo unspecified) returned KCNQ1 pot inactive, hERG protect -14, Kir21 inh 0.02, KCNK3 block inactive, KCNQ1 inh inactive and KCNK9 inh inactive.
For CC(/C=N/Nc1nc(N2CCCCC2)nc(N2CCCCC2)n1)=C\c1ccccc1 the results were KCNQ1 pot inactive, hERG protect -7, Kir21 inh -0.02, KCNK3 block inactive, KCNQ1 inh inactive, KCNK9 inh -12*, KCNK9 block conf 55%*, Kir21 sel inactive and KCNK9 uninduced 27%*.
Cc1ccccc1CN(C)C(C)C(=O)Nc1ccccc1F (stereo unspecified) was read as KCNQ1 pot inactive, hERG protect -10, Kir21 inh 0.14, KCNK3 block -11*, KCNQ1 inh inactive, KCNK9 inh -14*, KCNK9 block conf 58%*, Kir21 sel inactive, KCNK9 uninduced 44%*, KCNK3 confirm 114* and KCNK3 uninduced inactive.
`CCC(C)(C)n1nnnc1CN(Cc1ccc(Cl)cc1)Cc1ccco1` gave KCNQ1 pot inactive, hERG protect -16, Kir21 inh -5.1*, KCNK3 block inactive, KCNQ1 inh inactive, KCNK9 inh -11*, KCNK9 block conf 54%*, Kir21 sel inactive, KCNK9 uninduced 40%*, KCNK3 confirm 126* and KCNK3 uninduced 0.16*.
Screening CCc1cc2c(N3CCN(c4ccccc4)CC3)ncnc2s1 returned KCNQ1 pot inactive, hERG protect -16, Kir21 inh 1, KCNK3 block -13*, KCNQ1 inh inactive, KCNK9 inh inactive, KCNK9 block conf inactive, Kir21 sel inactive, KCNK9 uninduced 23%*, KCNK3 confirm 135* and KCNK3 uninduced 0.15*.
Screening Cc1ccccc1COc1ccc(/C=N/NC(=O)c2nnn(-c3nonc3N)c2CN2CCC(C)CC2)cc1 returned KCNQ1 pot inactive, hERG protect -4, Kir21 inh 0.57, KCNK3 block inactive, KCNQ1 inh inactive, KCNK9 inh inactive, KCNK9 block conf inactive, Kir21 sel inactive and KCNK9 uninduced inactive.
`OCC1(CCOc2ccccc2)CCN(Cc2ccncc2)CC1` gave KCNQ1 pot inactive, hERG protect -4, Kir21 inh 0.82, KCNK3 block inactive, KCNQ1 inh inactive and KCNK9 inh inactive.
For CCCc1cc(C(=O)Cc2ccc(F)cc2)c(O)cc1O the results were KCNQ1 pot inactive, hERG protect -25, Kir21 inh -1.6, KCNK3 block -8.8*, KCNQ1 inh inactive, KCNK9 inh -10*, KCNK9 block conf 60%*, Kir21 sel inactive, KCNK9 uninduced 38%*, KCNK3 confirm 108* and KCNK3 uninduced inactive.
Screening COc1ccc(CCNS(=O)(=O)c2ccc(Br)s2)cc1 returned KCNQ1 pot inactive, hERG protect -9, Kir21 inh -0.66, KCNK3 block -9.4*, KCNQ1 inh inactive, KCNK9 inh -9.2*, KCNK9 block conf 76%*, Kir21 sel inactive, KCNK9 uninduced 34%*, KCNK3 confirm 116* and KCNK3 uninduced inactive.
For Cc1cc(C)c2sc(N(CCCN(C)C)C(=O)c3ccc(S(=O)(=O)N(C)C4CCCCC4)cc3)nc2c1 the results were KCNQ1 pot inactive, hERG protect -26, Kir21 inh 0.02, KCNK3 block inactive, KCNQ1 inh inactive, KCNK9 inh inactive, KCNK9 block conf inactive, Kir21 sel inactive and KCNK9 uninduced inactive.
`COc1ccccc1C1CCN(C(=O)c2ccccc2)CC1` gave KCNQ1 pot inactive, hERG protect -9, Kir21 inh 0.01, KCNK3 block inactive, KCNQ1 inh inactive and KCNK9 inh inactive.
